# Molecular target: T1, IgG receptor FcRn large subunit p51 (Homo sapiens, UniProt P55899)
# Assay: Inhibition of human IgG binding to soluble human FcRn by ELISA
# Outline: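 Biotinylated soluble human FcRn immobilized on neutravidin plates, incubated with hIgG (3 nM, constant) and peptide at varying concentrations for 2 h at 37 °C. After washing, bound hIgG detected with peroxidase-conjugated hIgG-specific Fab fragments.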
# T1 sequence (P55899 whole entry): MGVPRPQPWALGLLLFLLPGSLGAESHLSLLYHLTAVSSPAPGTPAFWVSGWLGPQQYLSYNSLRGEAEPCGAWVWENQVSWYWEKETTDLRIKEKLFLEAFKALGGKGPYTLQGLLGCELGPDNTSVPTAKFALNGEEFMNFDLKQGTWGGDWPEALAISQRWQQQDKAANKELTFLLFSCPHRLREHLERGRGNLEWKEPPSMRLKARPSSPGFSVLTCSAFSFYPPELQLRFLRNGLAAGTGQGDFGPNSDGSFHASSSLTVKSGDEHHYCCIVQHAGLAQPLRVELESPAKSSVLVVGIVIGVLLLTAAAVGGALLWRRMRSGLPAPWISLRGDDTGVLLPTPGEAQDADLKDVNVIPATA
row,IC50 [µM],Structure (SMILES)
1,90,CC(C)C[C@H](NC(=O)CNC(=O)CNC(=O)[C@H](Cc1ccc2ccccc2c1)NC(=O)[C@H](Cc1cnc[nH]1)NC(=O)CNC(=O)[C@@H](NC(=O)[C@@H](NC(=O)[C@H](Cc1ccccc1)NC(=O)[C@H](CCCN=C(N)N)NC(=O)[C@@H](N)CCC(N)=O)C(C)(C)S)[C@@H](C)O)C(=O)N[C@@H](Cc1ccc(O)cc1)C(=O)N1CCC[C@H]1C(=O)N[C@@H](CS)C(=O)N[C@@H](CC(N)=O)C(=O)NCC(=O)N1CCC[C@H]1C(=O)O
2,4.1,Cc1cccc(C[C@H](NC(=O)[C@H](Cc2cnc[nH]2)NC(=O)CNC(=O)[C@@H](NC(=O)[C@@H](NC(=O)[C@H](Cc2ccccc2)NC(=O)[C@H](CCCN=C(N)N)NC(=O)[C@@H](N)CCC(N)=O)C(C)(C)S)[C@@H](C)O)C(=O)NCC(=O)NCC(=O)N[C@@H](CC(C)C)C(=O)N[C@@H](Cc2ccc(O)cc2)C(=O)N2CCC[C@H]2C(=O)N[C@@H](CS)C(=O)N[C@@H](CC(N)=O)C(=O)NCC(=O)N2CCC[C@H]2C(=O)O)c1
3,> 250,CC(C)C[C@H](NC(=O)[C@@H]1CCCN1C(=O)[C@H]1CCCN1C(=O)[C@H](Cc1ccccc1)NC(=O)[C@H](Cc1cnc[nH]1)NC(=O)CNC(=O)[C@@H](NC(=O)[C@@H](NC(=O)[C@H](Cc1ccccc1)NC(=O)[C@H](CCCN=C(N)N)NC(=O)[C@@H](N)CCC(N)=O)C(C)(C)S)[C@@H](C)O)C(=O)N[C@@H](Cc1ccc(O)cc1)C(=O)N1CCC[C@H]1C(=O)N[C@@H](CS)C(=O)N[C@@H](CC(N)=O)C(=O)NCC(=O)N1CCC[C@H]1C(=O)O

# Molecular target: T1, IgG receptor FcRn large subunit p51
# Assay: Binding affinity to human FcRn at pH 6 by surface plasmon resonance assay
# Outline: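 Soluble human FcRn coupled to the dextran surface of a CM5 chip; peptide dilutions flowed over the chip. The equilibrium response at each dilution was plotted against concentration and fitted to a steady-state affinity model to give Kd.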
row,Structure (SMILES),Kd [µM]
1,CC(C)C[C@H](NC(=O)[C@@H]1CCCN1C(=O)[C@H]1CCCN1C(=O)[C@H](Cc1ccccc1)NC(=O)[C@H](Cc1cnc[nH]1)NC(=O)CNC(=O)[C@@H](NC(=O)[C@@H](NC(=O)[C@H](Cc1ccccc1)NC(=O)[C@H](CCCN=C(N)N)NC(=O)[C@@H](N)CCC(N)=O)C(C)(C)S)[C@@H](C)O)C(=O)N[C@@H](Cc1ccc(O)cc1)C(=O)N1CCC[C@H]1C(=O)N[C@@H](CS)C(=O)N[C@@H](CC(N)=O)C(=O)NCC(=O)N1CCC[C@H]1C(=O)O,> 100
2,CC(C)C[C@H](NC(=O)CNC(=O)CNC(=O)[C@H](Cc1ccccc1)NC(=O)[C@H](Cc1cnc[nH]1)NC(=O)CNC(=O)[C@@H](NC(=O)[C@H](NC(=O)[C@H](Cc1ccccc1)NC(=O)[C@H](CCCNC(=N)N)NC(=O)[C@@H](N)CCC(N)=O)C(C)(C)S)[C@@H](C)O)C(=O)N[C@@H](Cc1ccc(O)cc1)C(=O)N1CCC[C@@H]1C(=O)N[C@H](CS)C(=O)N[C@@H](CC(N)=O)C(=O)NCC(=O)N1CCC[C@H]1C(=O)O,> 250
3,CC(C)C[C@H](NC(=O)CNC(=O)CNC(=O)[C@H](Cc1ccccc1)NC(=O)[C@H](Cc1cnc[nH]1)NC(=O)CNC(=O)[C@H](NC(=O)[C@H](NC(=O)[C@H](Cc1ccccc1)NC(=O)[C@H](CCCN=C(N)N)NC(=O)[C@@H](N)CCC(N)=O)C(C)(C)S)[C@@H](C)O)C(=O)N[C@@H](Cc1ccc(O)cc1)C(=O)N1CCC[C@H]1C(=O)N[C@H](CS)C(=O)N[C@@H](CC(N)=O)C(=O)NCC(=O)N1CCC[C@H]1C(=O)O,> 250
4,CC(C)C[C@H](NC(=O)CNC(=O)CNC(=O)[C@H](Cc1ccccc1)NC(=O)[C@H](Cc1cnc[nH]1)NC(=O)CNC(=O)[C@@H](NC(=O)[C@@H](NC(=O)[C@H](Cc1ccccc1)NC(=O)[C@H](CCCNC(=N)N)NC(=O)[C@@H](N)CCC(N)=O)C(C)(C)S)[C@@H](C)O)C(=O)N[C@@H](Cc1ccc([N+](=O)[O-])cc1)C(=O)N1CCC[C@H]1C(=O)N[C@@H](CS)C(=O)N[C@@H](CC(N)=O)C(=O)NCC(=O)N1CCC[C@H]1C(=O)O,180
5,CC(C)C[C@H](NC(=O)CNC(=O)CNC(=O)[C@H](Cc1ccccc1)N(C)C(=O)[C@H](Cc1cnc[nH]1)NC(=O)CNC(=O)[C@@H](NC(=O)[C@@H](NC(=O)[C@H](Cc1ccccc1)NC(=O)[C@H](CCCN=C(N)N)NC(=O)[C@@H](N)CCC(N)=O)C(C)(C)S)[C@@H](C)O)C(=O)N[C@@H](Cc1ccc(O)cc1)C(=O)N1CCC[C@H]1C(=O)N[C@@H](CS)C(=O)N[C@@H](CC(N)=O)C(=O)NCC(=O)N1CCC[C@H]1C(=O)O,> 250
6,CC(=O)Nc1ccc(C[C@H](NC(=O)[C@H](Cc2cnc[nH]2)NC(=O)CNC(=O)[C@@H](NC(=O)[C@@H](NC(=O)[C@H](Cc2ccccc2)NC(=O)[C@H](CCCN=C(N)N)NC(=O)[C@@H](N)CCC(N)=O)C(C)(C)S)[C@@H](C)O)C(=O)NCC(=O)NCC(=O)N[C@@H](CC(C)C)C(=O)N[C@@H](Cc2ccc(O)cc2)C(=O)N2CCC[C@H]2C(=O)N[C@@H](CS)C(=O)N[C@@H](CC(N)=O)C(=O)NCC(=O)N2CCC[C@H]2C(=O)O)cc1,270

# Now those with a lower Kd, led by results:
row,Kd [µM],Structure (SMILES)
1,11,CC(C)C[C@H](NC(=O)CNC(=O)CNC(=O)[C@H](Cc1ccc2ccccc2c1)NC(=O)[C@H](Cc1cnc[nH]1)NC(=O)CNC(=O)[C@@H](NC(=O)[C@@H](NC(=O)[C@H](Cc1ccccc1)NC(=O)[C@H](CCCN=C(N)N)NC(=O)[C@@H](N)CCC(N)=O)C(C)(C)S)[C@@H](C)O)C(=O)N[C@@H](Cc1ccc(O)cc1)C(=O)N1CCC[C@H]1C(=O)N[C@@H](CS)C(=O)N[C@@H](CC(N)=O)C(=O)NCC(=O)N1CCC[C@H]1C(=O)O
2,1.5,CC(C)C[C@H](NC(=O)[C@@H](Cc1ccc(O)cc1)NC(=O)CNC(=O)[C@H](Cc1ccccc1)NC(=O)[C@H](Cc1cnc[nH]1)NC(=O)CNC(=O)[C@@H](NC(=O)[C@@H](NC(=O)[C@H](Cc1ccccc1)NC(=O)[C@H](CCCN=C(N)N)NC(=O)[C@@H](N)CCC(N)=O)C(C)(C)S)[C@@H](C)O)C(=O)N[C@@H](Cc1ccc(O)cc1)C(=O)N1CCC[C@H]1C(=O)N[C@@H](CS)C(=O)N[C@@H](CC(N)=O)C(=O)NCC(=O)N1CCC[C@H]1C(=O)O
3,0.67,Cc1cccc(C[C@H](NC(=O)[C@H](Cc2cnc[nH]2)NC(=O)CNC(=O)[C@@H](NC(=O)[C@@H](NC(=O)[C@H](Cc2ccccc2)NC(=O)[C@H](CCCN=C(N)N)NC(=O)[C@@H](N)CCC(N)=O)C(C)(C)S)[C@@H](C)O)C(=O)NCC(=O)NCC(=O)N[C@@H](CC(C)C)C(=O)N[C@@H](Cc2ccc(O)cc2)C(=O)N2CCC[C@H]2C(=O)N[C@@H](CS)C(=O)N[C@@H](CC(N)=O)C(=O)NCC(=O)N2CCC[C@H]2C(=O)O)c1
4,0.49,CC(C)C[C@H](NC(=O)CNC(=O)[C@@H](C)NC(=O)[C@H](Cc1ccccc1)NC(=O)[C@H](Cc1cnc[nH]1)NC(=O)CNC(=O)[C@@H](NC(=O)[C@@H](NC(=O)[C@H](Cc1ccccc1)NC(=O)[C@H](CCCNC(=N)N)NC(=O)[C@@H](N)CCC(N)=O)C(C)(C)S)[C@@H](C)O)C(=O)N[C@@H](Cc1ccc(O)cc1)C(=O)N1CCC[C@H]1C(=O)N[C@@H](CS)C(=O)N[C@@H](CC(N)=O)C(=O)NCC(=O)N1CCC[C@H]1C(=O)O

# From ChEMBL document CHEMBL1150419, “Structure-activity relationships of a peptide inhibitor of the human FcRn:human IgG interaction” (Bioorg Med Chem, 2008)
